# Hits are enriched below; roughly 2.6% of the tested compounds scored in any of these assays.
# IMP-1 inh = inhibitors of Pseudomonas aeruginosa IMP-1 metallo-beta-lactamase | purified IMP-1, nitrocefin hydrolysis, epi-absorbance fluorescence | inhibition, % at 5.6 µM | actives 0.45% (n = 290,000) | AID 1556;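 active = inhibition above the mean plus 3 SD of all compounds in the same screening run, cut at about 4.5% in these data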;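 also: 0% = IMP-1 with DMSO and 100% = DMSO wells lacking enzyme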
#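 system = purified recombinant IMP-1 beta-lactamase | amount = 0.2 nM IMP-1, as dispensed | medium = HEPES buffer pH 7.1 with ZnSO4 and Brij 35 | times = 25 °C, 15 min preincubation, 25 min reaction | detection = plate fluorescence quenching by hydrolysis product, ex 480/em 530 nm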
# Runt-CBFb FRET = Runt domain-CBFb interaction inhibition | Cerulean-Runt/Venus-CBFb FRET ratio 530/480, 1 h | AID 1496 | inhibition, % at 20 µM | actives 0.46% (n = 220,000) | Q01196+Q13951;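 active = inhibition over about 50% at 20 µM in the single-dose screen, limit read from the data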;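 also: 0% = DMSO wells and 100% = excess unlabeled CBFb competitor control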
# Target sequence (Q01196 whole entry, looked up, the tested form may be a part): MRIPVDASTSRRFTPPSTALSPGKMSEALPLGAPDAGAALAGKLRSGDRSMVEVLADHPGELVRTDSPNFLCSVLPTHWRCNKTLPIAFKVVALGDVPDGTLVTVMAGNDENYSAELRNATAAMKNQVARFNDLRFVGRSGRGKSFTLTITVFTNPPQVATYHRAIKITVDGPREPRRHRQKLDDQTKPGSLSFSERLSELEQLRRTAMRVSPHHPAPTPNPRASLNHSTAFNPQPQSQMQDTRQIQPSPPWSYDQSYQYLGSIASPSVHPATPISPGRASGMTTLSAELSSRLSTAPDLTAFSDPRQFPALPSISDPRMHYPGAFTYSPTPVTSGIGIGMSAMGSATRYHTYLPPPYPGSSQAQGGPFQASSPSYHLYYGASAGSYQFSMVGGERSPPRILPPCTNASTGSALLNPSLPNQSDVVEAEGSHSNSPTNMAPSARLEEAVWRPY
# Target sequence (Q13951 whole entry, looked up, the tested form may be a part): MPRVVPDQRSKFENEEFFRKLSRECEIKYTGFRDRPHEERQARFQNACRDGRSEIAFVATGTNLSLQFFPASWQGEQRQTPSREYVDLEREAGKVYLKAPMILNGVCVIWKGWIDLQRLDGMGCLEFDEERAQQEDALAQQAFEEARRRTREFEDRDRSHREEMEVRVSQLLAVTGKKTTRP
#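 Measured by: fluorescence energy transfer, 422 nm excitation, 530/480 nm emission; test system: Cerulean-tagged RUNX1 Runt domain (FRET donor) fusion protein; buffer or medium: Tris pH 7.5 buffer with BSA; compound: one dose, 20 µM compound, 1% DMSO; times: two 1 h room-temperature incubations shielded from light; benchmarks: unlabeled CBFb 5 µM, positive control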
# VIM-2 inhibitor = inhibitors of Pseudomonas aeruginosa VIM-2 metallo-beta-lactamase; actives 0.89% (n = 290,000); AID 1527; purified VIM-2, nitrocefin hydrolysis, epi-absorbance fluorescence; inhibition, % at 5.6 µM;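 active = inhibition above the mean of all tested compounds plus 3 SD, cutoff set per screening run, cut at about 7.5% in these data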;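 also: red hydrolysis product quenches plate fluorescence so inhibitors raise well fluorescence; 0% = enzyme with DMSO and 100% = DMSO without enzyme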
# RanGTP-Impb inh = inhibitors of RanGTP-importin-beta interaction, primary screen, biochemical, FRET, CFP-Ran, YFP-importin-beta, homogeneous; cell-free CFP-Ran/YFP-importin-beta FRET ratio; actives 1.1% (n = 300,000); inhibition, % (no concentration beside the values);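 active = more than half of the replicate wells show a fall in the fluorescence ratio signal beyond about 16%, limit read from the data, passing the limit was not always enough; inconclusive = exactly half of the replicate wells pass the set limit; inactive = fewer than half of replicates pass the limit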;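 also: 0% = DMSO wells and 100% = Ran loaded with GDP instead of GTP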
# Runt-SMMHC FRET = inhibitors of human RUNX1 Runt domain binding to CBFb-SMMHC; Q01196+Q13951; Cerulean-Runt/Venus-CBFb-SMMHC FRET ratio 530/480, 1 h; inhibition, % at 20 µM; actives 0.74% (n = 220,000);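 active = mean inhibition across duplicate retests at 20 µM reaching about 50%, limit read from the data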;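 also: 0% = DMSO wells and 100% = wells with excess untagged CBFb-SMMHC; inhibitors lower the FRET ratio by blocking Runt binding to CBFb-SMMHC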
# * hit, by the source's call; ? = inconclusive; . = no result given.
SMILES,IMP-1 inh,Runt-CBFb FRET,VIM-2 inhibitor,RanGTP-Impb inh,Runt-SMMHC FRET
OCC[C@@H]1C[C@H](O)[C@@H](O)[C@@]2(OCCc3ccccc32)O1,-2.2,.,-1.3,?,.
Cc1cc(-c2n[nH]c(=S)n2-c2ccccc2C)cs1,-2.8,15.3,10.6*,7.3,14.7
Cc1ccc(NC(=S)N2CCN(S(=O)(=O)c3ccc(F)cc3)CC2)cc1,-5.7,.,-6.2,3.2,.
COc1c(C=O)cc2c3c1CCCN3CCC2,-1.9,.,-0.9,2.0,.
COc1cccc2c1cc1c(=O)n(CC(=O)NCCCN3CCCCC3)nc(C)n12,-2.2,.,9.2*,0.1,.
COc1ccc(C2C3=C(CC(C)(C)CC3=O)Nc3cc4c(cc32)OCO4)cc1 (stereo not drawn),-1.6,-0.4,-3.1,-3.1,-0.6
CCOC(=O)c1c(C)nn(Cc2cccc(Cl)c2)c1N,-3.7,70.2*,-2.5,1.7,-0.6
COC(=O)CC1COc2ccccc2N1C(=O)c1ccc(Cl)cc1 (stereo not drawn),-2.5,-0.7,-8.5,179.2*,0.6
CCCCc1cc(=O)oc2cc(C)cc(OC(C)C(=O)NCc3cccnc3)c12 (stereo not drawn),-0.3,.,-2.2,-1.2,.
COc1ccc(Cn2c(/C=C/c3ccccc3)nc3ccccc32)cc1,-1.3,-0.5,-2.1,28.2*,-4.1
CCN(CC)c1ccc2c(C)c(CO)c(=O)oc2c1,-1.4,20.8,1.8,131.5*,85.9*
Cc1ccc(C2c3sc(=O)[nH]c3SC3C4CC(C5C(=O)N(C(C)C(=O)O)C(=O)C45)C23)cc1 (stereo not drawn),1.4,27.4,-2.2,57.8*,4.3
Cc1cc(C)c(S(=O)(=O)N2CCN(S(=O)(=O)N3CCOCC3)CC2)c(C)c1,-0.5,.,-5.1,1.1,.
Cc1c(C(=O)Nc2ccccc2)cn2c(nc3ccccc32)c1C#N,0.5,-19.1,4.3,7.7,-32.0
O=C(CCS(=O)(=O)c1ccc(Br)cc1)NCCc1ccccc1,1.9,.,-0.3,5.7,.
COc1cc(C2C(C#N)=C(N)Oc3cc(N)ccc32)cc(OC)c1OC (stereo not drawn),-5.4,35.1,0.5,.,81.2*
Cc1cccc(NC(=O)CCCNC(=O)c2ccc(Cl)cc2)n1,-1.3,.,-0.8,5.5,.
COc1ccc(C2C(C#N)=C(N)Oc3cc(N)ccc32)cc1 (stereo not drawn),-4.5,.,-2.8,76.6*,.
CSCCC(NC(=O)c1ccco1)C(=O)N1CC=C(c2ccccc2)CC1 (stereo not drawn),-1.2,.,-0.9,1.4,.
Clc1ccccc1-c1nnc2sc(-c3ccncc3)nn12,-2.8,2.2,-3.7,3.5,-2.7
COc1ccc(CCNC(=O)c2cc3c(=O)n4ccccc4nc3n(CCN3CCOCC3)c2=N)cc1,-2.3,.,3.3,24.7*,.
O=C1CCc2ccccc2N1,-2.3,1.2,-1.3,0.0,-2.0
CCOc1ccc(C2C(C#N)=C(N)SC(N)=C2C#N)cc1OCC,.,11.9,.,33.1*,26.8
CCN(Cc1cccc(F)c1)C(=O)c1ccc2ccccc2n1,-2.7,.,0.7,-1.8,.
CCCCn1nc(NC(=O)CC)c2cc3cc(OC)ccc3nc21,-2.8,.,0.2,65.5*,.
SMILES,IMP-1 inh,Runt-CBFb FRET,VIM-2 inhibitor,RanGTP-Impb inh,Runt-SMMHC FRET
CC(CCN1CCN(c2ccccc2)CC1)c1ccccc1 (stereo not drawn),-1.6,.,0.6,0.0,.
CCN1CCN(c2cc(-c3ccccc3)nc3cc(-c4cccc(F)c4)nn23)CC1,-3.6,1.8,-1.8,16.8*,33.3
CCOC(=O)c1c(NC(=S)N2CCCCC2)sc2c1CCN(C(=O)OCC)C2,-3.2,-1.1,-1.4,5.0,-0.5
CCCNCC(O)Cn1c2ccccc2n2c(=O)cc(C)c(C#N)c12 (stereo not drawn),0.4,-4.2,8.5*,0.4,-4.5
CSCCC(NC(=O)C1CC1)c1nc2ccccc2[nH]1 (stereo not drawn),4.8*,-0.5,0.1,-1.7,1.9
CCCCCCN1CC(=O)N2Cc3[nH]c4ccccc4c3C[C@H]2C1=O,-4.2,.,-2.5,-0.4,.
Cc1ccc(C(=O)O)cc1-c1ccc(/C=C2\SC(=O)N(CC(=O)Nc3ccccc3)C2=O)o1,0.7,10.6,0.9,24.1*,87.6
Cc1ccc(S(=O)(=O)Nc2ccccc2C(=O)N2CCCCC2C)c(C)c1NS(C)(=O)=O (stereo not drawn),-0.8,.,-0.8,-2.9,.
CCOC(=O)C1CCCN(C(=O)C2CCN(S(=O)(=O)c3c(C)noc3/C=C/c3ccccc3F)CC2)C1 (stereo not drawn),-3.9,.,-3.2,?,.
CC(=O)c1cccc(N(C(=O)CNC(=O)c2ccco2)C(C(=O)NC2CCCC2)c2ccncc2)c1 (stereo not drawn),-1.1,.,0.9,-0.3,.
C=CCNc1nc(NC(C)(C)CO)nc(OCC)n1,28.0*,-0.7,-5.2,?,0.1
O=C(Cc1ccc(-c2ccccc2)cc1)Nc1ccccc1,1.7,.,-0.5,?,.
O=C(CN1C(=O)S/C(=C\c2ccccn2)C1=O)Nc1ccccc1,-0.9,.,-1.6,.,.
O=c1nc2ccccn2c2ccc(S(=O)(=O)N3CCCCC3)cc12,-3.1,.,-0.9,-1.2,.
CC/S(=N\S(=O)(=O)c1ccc(C)cc1)c1ccccc1 (stereo not drawn),-2.7,0.9,-4.3,5.3,1.5
COc1ccc(NC(=O)Cn2nnc(C(=O)Nc3ccc(F)c(Cl)c3)c2N)cc1,8.1*,.,1.1,5.0,.
CC1(C)CC(=O)C=C(Nc2cccc(O)c2)C1,-3.5,1.2,-4.0,44.6*,3.1
Cn1ccnc1SCC(=O)c1cc2ccccc2o1,4.6*,4.6,-0.3,2.9,1.5
Cn1cc(Cl)c(-c2n[nH]c(=S)n2-c2ccc(F)cc2)n1,-1.1,4.8,11.3*,-2.1,3.0
COc1ccc(-c2nc3ccccc3s2)cc1O,-2.0,1.6,1.2,-22.1,0.7
O=C(NN1C(=O)C2C3c4ccccc4C(c4ccccc43)[C@@H]2C1=O)c1ccccc1 (stereo partly drawn),-0.8,2.3,-0.4,0.1,-6.5
CCCCOc1ccc(CN2CCC(O)CC2)cc1,45.2*,2.9,-2.8,-6.5,-3.2
COc1cccc(OCc2cc(C(=O)N3CCNC(=O)C3Cc3ccccc3)no2)c1 (stereo not drawn),-2.4,.,-0.4,-0.8,.
N=c1c(C(=O)NC2CCCC2)cc2c(=O)n3ccccc3nc2n1Cc1ccccc1,-0.5,.,7.9*,177.4*,.
O=[N+]([O-])c1ccc(C2=NN(c3ccccc3)C(c3ccco3)C2)cc1 (stereo not drawn),6.6*,-10.5,2.9,-43.5,-38.8
O=S(=O)(Cc1ccccc1)N1CCNCC1,-1.0,.,0.9,-1.1,.
COc1cc(C2C=C(c3cccs3)Nc3ncnn32)cc(OC)c1OC (stereo not drawn),-0.8,20.3,2.5,.,92.8*
OCCCNc1nc(-c2ccccc2)c2cc(Br)ccc2n1,0.2,.,1.8,32.6*,.

# High-throughput results: PubChem BioAssay, several laboratories
